# CHOP inhibitor: blocks CHOP induction under ER stress; CHO-K1 CHOP-promoter luciferase, tunicamycin-induced, 15-18 h; inhibition, % at 10 µM; 3.8% of 220,000 active;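 active = compounds that reduced the stress-induced luciferase reporter signal by more than about 70% of percent inhibition, limit read from the data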;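 also: 0% = tunicamycin plus vehicle and 100% = wells without tunicamycin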
# UPR CHOP act: apoptotic UPR (CHOP) activation; CHO-CHOP luciferase reporter, luminescence; percent of tunicamycin response over DMSO baseline; activation, % at 10 µM; 0.34% of 330,000 active;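 active = at 10 µM dose, activation of 40% or more, normalized to positive control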;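 also: 100% = tunicamycin at 10 µg/mL and 0% = DMSO alone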
#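 Dosing – one dose, 10 µM in 0.5% DMSO · System – CHO-CHOP cells, stable luciferase reporter of PERK-eIF2a-CHOP signalling · Input – 500 cells/well · Control set – tunicamycin 10 µg/mL final as positive, DMSO-only wells as negative · Timing – 6 h compound treatment, 37 °C · Measure – % activation vs tunicamycin · Technique – luminescence read with Steady-Glo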
# XBP1 UPR activ: adaptive UPR (XBP1) activation. CHO-XBP1 luciferase reporter, IRE1-XBP1 UPR activation, luminescence; percent of tunicamycin response, DMSO as zero. activation, % at 20 µM. 0.33% of 330,000 active;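 active = versus positive control, 20 µM dose yields 30% or more activation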;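 also: 100% = tunicamycin at 10 µg/mL and 0% = DMSO only wells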
#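 Material: CHO-XBP1 cells stably carrying IRE1-XBP1-driven luciferase reporter | Medium: F12 with 10% serum | Compound dosing: 20 µM single concentration, DMSO 1% | Incubation: Overnight seeding at 37 °C, 6 h compound treatment at 37 °C | Detection: Steady-Glo luminescence read | Read-out basis: % activation of reporter signal versus tunicamycin and DMSO controls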
# Jurkat NFkB inh: inhibitors of the PMA/ionomycin-induced NF-kB reporter in Jurkat cells; inhibition, % at 4 µM; PMA/ionomycin-induced NF-kB luciferase reporter, luminescence; 0.53% of 330,000 active; AID 435003; in the data active = inhibition above about 50%
# 697 NFkB inh: inhibitors of the PMA/ionomycin-induced NF-kB reporter in 697 B cells. 697 B-cell NF-kB luciferase reporter, 16 h. AID 435022. inhibition, % at 4 µM. 0.33% of 330,000 active; in the data active = inhibition above about 35%
# Jurkat NFkB conf: lowers PMA/ionomycin-induced NF-kB signal in Jurkat cells; shares compounds with Jurkat NFkB inh; Jurkat NF-kB luciferase, 16 h; inhibition, % at 4 µM; 27% of 2,700 active;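 active = inhibition reaching about 45% at 4 µM in either replicate, limit read from the data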;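 also: plate controls were PMA/ionomycin stimulated DMSO wells for no effect and unstimulated DMSO wells for full effect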
# The depositor's hits bear a star; . = no result shown. The full list was thinned out, with hits kept by preference.
SMILES,CHOP inhibitor,UPR CHOP act,XBP1 UPR activ,Jurkat NFkB inh,697 NFkB inh,Jurkat NFkB conf
Cc1cc(C)nc(/N=C(\N)Nc2ccc(OCCC(C)C)cc2)n1,.,3,5,61*,-26,25
C[C@@H]1CC[C@@]23COC(=O)C2=CCC[C@@H]3[C@@]1(C)CC/C(=C/CO)CO,.,1,0,-3,12,.
O=C(Nc1nc(-c2cc3ccccc3o2)cs1)c1ccc(S(=O)(=O)N2CCCC2)cc1,60,9,1,27,23,.
CCn1c2ccccc2c2cc(NC(=O)c3cc(OC)c(OC)c(OC)c3)ccc21,-85,1,12,57*,-140,51*
CCCCCc1ccc(-c2cn(CCc3c[nH]c4ccccc34)nn2)cc1,.,1,-1,56*,-64,14
CCCN(CCC)C1=CC(=[N+]2CCCC2)CC(C)(C)C1,20,0,-1,69*,4,40
COc1ccc(C(=O)CCNc2ccc(F)cc2)cc1,-15,5,6,70*,-119,-27
O=C(Nc1ccc2c(c1)CCC2)c1ccc(F)cc1,42,4,-3,-201,-230,-91
CCCC1CCc2[nH]nc(C(=O)NN)c2C1 (configuration not stated),.,-1,-2,-19,-13,.
O=C(CSc1nc2ccccc2[nH]1)c1ccccc1F,.,4,1,-82,-61,.
O=C(NCc1cccnc1)c1ccc(-c2ccc(Cl)cc2)o1,29,0,3,-4,-21,.
CC1CCCCN1C(=O)CSc1nnc2c(n1)[nH]c1ccc(F)cc12 (configuration not stated),.,5,0,-20,-5,.
Cc1ccc(C(=O)NC2CCC(C)CC2)s1 (configuration not stated),.,0,-4,-164,-157,-66
CCOc1ccc2c(c1)OC(c1ccc(C)cc1)(C(F)(F)F)NC2=O (configuration not stated),-21,1,22,60*,10,41
COc1cc(C(=O)N2CCN(c3ccc(C)cc3C)CC2)cc(OC)c1OC,.,-1,-1,63*,-93,21
COc1ccc(OC)c(NS(=O)(=O)c2ccc(N3CCCC3=O)cc2)c1,.,0,11,55*,1,55*
Cc1ccc(OCCCNCCO)c(Br)c1,-21,3,2,81*,-8,35
C(=N\NC1=Nc2cccc3cccc1c23)/c1ccccc1,32,2,2,-167,-181,-112
Cn1nc(C(C)(C)C)cc1C(=O)NCc1cc(F)cc2c1OCOC2,58,6,-2,65*,23,60*
O=C(CCCn1cncn1)N1CCCC(Nc2ccc(F)cc2)C1 (configuration not stated),.,0,-1,0,-1,.
O=C(c1ccc(F)cc1)C(CN1CCOCC1)c1ccccc1 (configuration not stated),.,29,-10,53*,-137,12
O=C(COC(=O)/C=C/c1cccc(C(F)(F)F)c1)NC1CCS(=O)(=O)C1 (configuration not stated),.,-1,-2,8,13,.
Oc1ccc2ccccc2c1/C=N/Nc1nnc(-c2ncc[nH]2)c2ccccc12,79*,-2,2,71*,-7,77*
CCn1ncc(C2=NOC(C(=O)NCc3ccccc3)C2)c1C (configuration not stated),.,0,4,74*,18,46
COc1ccc(/C=C2\SC(=S)N(CCC(=O)NCCc3ccc(O)cc3)C2=O)cc1,.,0,-5,12,18,.
SMILES,CHOP inhibitor,UPR CHOP act,XBP1 UPR activ,Jurkat NFkB inh,697 NFkB inh,Jurkat NFkB conf
O=C(OCC(=O)N1CCc2ccccc2C1)c1cc(=O)[nH]c2ccccc12,-19,5,-1,-3,-18,.
CCc1ccc(S(=O)(=O)NCCc2csc(-c3ccccc3)n2)s1,1,-1,-4,-1,-2,.
O=P(COCCOCCOCP(=O)(c1ccccc1)c1ccccc1)(c1ccccc1)c1ccccc1,-11,-1,0,-7,-12,.
COC(=O)c1nn(-c2ccc(OC)cc2)c(=O)cc1O,-14,1,-3,-21,7,.
Nc1ccc2nc[nH]c2c1,3,-2,5,16,6,.
Cc1ccnc(NC(=O)c2oc3ccccc3c2C)c1,.,-3,-3,-168,-188,-116
CCCCN1CC[C@H]2C=CC[C@@H](C(=O)Nc3ccccc3)[C@H]2C1=O,.,-1,0,-11,3,.
Nc1nc(CSc2n[nH]c(-c3ccccc3)n2)nc(Nc2ccccc2)n1,22,1,9,-1,-34,.
N#CCC(CNc1ncc(C(F)(F)F)cc1Cl)OC(=O)c1cccc(C(F)(F)F)c1 (configuration not stated),28,-2,0,60*,5,9
COc1ccc(C2C(C(=O)Nc3cc(OC)c(OC)c(OC)c3)c3ccccc3C(=O)N2C)cc1 (configuration not stated),-22,2,5,75*,-70,22
O=C(Nc1ccc2c(c1)OCCO2)c1ccc2ccccc2n1,-13,1,-2,-165,-119,-111
Cc1ccccc1-n1c(SCC(=O)Nc2ccccc2Cl)nc2n[nH]c(C)c2c1=N,.,3,5,12,-23,.
CCOC(=O)c1c(NC(=O)c2cc(CC(C)C)on2)sc(C(C)=O)c1C,13,5,1,-8,-3,.
Cc1cc(C(=O)OCC(=O)Nc2cccc(S(=O)(=O)N(C)C)c2)c(C)o1,5,2,-1,-2,1,.
O=[N+]([O-])c1ccc(Nc2nc(N/N=C/c3cccc(F)c3)nc(N3CCCC3)n2)cc1,16,9,3,0,32,.
N#Cc1cc2c(nc1SCc1nc3ccccc3[nH]1)CCC2,-50,1,-4,-169,-131,-56
COc1ccc(C2=NOC(C(=O)NCc3ccccc3)C2)cc1 (configuration not stated),.,2,2,64*,-92,14
COc1cccc(/C=C/C(=O)Nc2cccc(C(C)=O)c2)c1OC,0,1,0,-74,-13,.
CC(OC(=O)C1CCCC1)C(=O)Nc1ncc(Cl)cc1Cl (configuration not stated),.,2,0,-8,16,.
O=C(Nc1ccccc1N1CCCCC1)c1ccc(-c2ccc(Cl)cc2)o1,48,2,7,54*,-38,12
O=C(O)CCCNCc1ccccc1F,17,.,.,.,.,.
Cc1cc(NS(=O)(=O)c2ccc(NC(=O)Nc3ccccc3)cc2)no1,47,-2,2,1,-1,.
COc1ccc(Cl)cc1NC(=O)NC1CCCCC1,19,0,-3,-1,4,.
O=C(Nc1ccc(Br)cc1)c1ccc2c(c1)OCO2,.,1,-7,-151,-238,-123
Cn1c(O)c(N=NC(=O)CNC(=O)c2cccnc2)c2ccccc21,.,1,0,4,11,.
CCOc1ccc2cc(C3CC(c4ccco4)=NN3S(C)(=O)=O)c(Cl)nc2c1 (configuration not stated),17,-3,0,-2,9,.

# Screens as filed in PubChem BioAssay.
